Measured values collected from several papers.
Each line is one published result; the experiments were not run side by side.

| SMILES | assay | test system | setting | endpoint | result |
| --- | --- | --- | --- | --- | --- |
| CCC[C@@](N)(CO)CCc1ccc(OCCCCCC(C)C)cc1 | – | dog, plasma | oral, 20 mg/kg, fed | Cmax | 995 nM |
| Cc1ncc(C)n2nc(/C=C/c3nc(N4CCCC4)cc(N4CCOCC4)n3)nc12 | – | male beagle dog, plasma | oral, 0.3 mg/kg | Cmax | 78 nM |
| N=c1c2c(-c3ccccc3)c(-c3ccccc3)n(Cc3ccccc3)c2ncn1[C@H]1CC[C@H](O)CC1 | metabolic stability | beagle dog, hepatocytes | 1 µM, 4 h | compound remaining | 118% |
| CNC(=O)[C@@H](NC(=O)c1cc(OCC2(C)COC2)c(C2CC2)cn1)C(C)(C)C | – | C57BL/6 mouse, plasma | intravenous | clearance | 73.8 mL/min/kg |
| CCN(CC)CCCC[C@H](NC(=O)[C@H](CC(C)C)NC(=O)[C@H](C)NC(=O)[C@H](Cc1ccccc1)NC(=O)c1ccc(C(C)(C)C)cc1)C(=O)N[C@@H](CO)C(=O)OC | – | male Swiss mouse, blood | intravenous, 3 mg/kg | C0 | 10900 ng/mL |
| CN[C@H](CC(C)C)C(=O)N[C@H]1C(=O)N[C@@H](CC(N)=O)C(=O)N[C@H]2C(=O)NC3C(=O)N[C@H](C(=O)N[C@H](C(=O)NCCC[N+](C)(C)C)c4cc(O)cc(O)c4-c4cc3ccc4O)[C@H](O)c3ccc(c(Cl)c3)Oc3cc2cc(c3OC2OC(CO)C(O)[C@H](O)[C@@H]2O[C@H]2CC(C)(NCc3ccc(-c4ccc(Cl)cc4)cc3)[C@H](O)[C@H](C)O2)Oc2ccc(cc2Cl)[C@H]1O (stereo partly shown) | – | mouse, plasma | intravenous, 10 mg/kg | clearance | 2 mL/min/kg |
| C[C@]12CC[C@H](n3ccnc3)CC1=CC[C@@H]1[C@@H]2CC[C@]2(C)C(n3cnc4ccccc43)=CC[C@@H]12.Cl | – | male CD-1 mouse, plasma | intravenous, 1 mg/kg | C0 | 544 ng/mL |
| Cl.Cl.O=C(CCN1CCCCC1)c1ccc(-c2ccc(C(=O)CCN3CCCCC3)cc2)cc1 | – | Sprague-Dawley rat, plasma | oral, 100 mg/kg | Tmax | 45 min |
| NC(=O)[C@@H]1CC(F)(F)CN1C(=O)c1ccc(N2CC(F)(F)C2)c(OCC2CC2)n1 | – | C57BL/6 mouse, plasma | intravenous | clearance | 28.5 mL/min/kg |
| O=C(Nc1cccnn1)N1CCN([C@@H]2CCOc3cc(C(F)(F)F)ccc32)CC1 | – | male Sprague-Dawley rat, plasma | oral, 0.3 mg/kg | Tmax | 49.8 min |
